Results taken from ChEMBL document CHEMBL4190231, “Anti-Cryptococcus Phenalenones and Cyclic Tetrapeptides from Auxarthron pseudauxarthron” (J Nat Prod, 2017).
Values after ≈ are worked out from the molar mass of the structure shown.

Columns and labels:
Cryptococcus neoformans = assay: Antifungal activity against Cryptococcus neoformans H99 after 48 hrs by resazurin assay; type: functional; conditions: var grubii H99 , read-out: MIC100
Procedure, shortened: (§1)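 Broth serial dilution MIC per NCCLS, in 96-well plates with YM medium (1% maltose extract, 0.2% yeast extract, 0.4% agar). Compounds were dissolved in DMSO and diluted in medium, with amphotericin B as positive control. Incubation was at 25 °C, read at 24 h for C. albicans and 48 h for C. neoformans. Read-outs were visual, OD and PrestoBlue resazurin. MIC is the lowest concentration giving 100% inhibition versus untreated growth.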

Candida albicans = assay: Antifungal activity against Candida albicans ATCC 10231 after 24 hrs by resazurin assay; type: functional; conditions: ATCC 10231, 24 h, read-out: MIC100; procedure, shortened: as §1
MDA-MB-231 = assay: Cytotoxicity against human MDA-MB-231 cells by Celltiter-Glo assay; type: functional, cell-based
Procedure, shortened: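 Viability was measured with CellTiter-Glo reagent added 1:1 to well medium. Plates were kept foil-covered and shaken 2 min at room temperature, paused 2 min, then shaken another 2 min. Luminescence was read on a plate reader.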

MDA-MB-453 = assay: Cytotoxicity against human MDA-MB-453 cells by Celltiter-Glo assay; type: functional, cell-based

| Compound | MIC (Cryptococcus neoformans) [µg/mL] | MIC (Candida albicans) [µg/mL] | IC50 (MDA-MB-231) [µM] | IC50 (MDA-MB-453) [µM] |
| --- | --- | --- | --- | --- |
| CCC(=O)C(C)C1(O)C(=O)c2c(O)cc(C)c3c(OC)cc(O)c(c23)C1=O (configuration not stated) | 6.4 (≈ 17.2 µM) | 6.4 (≈ 17.2 µM) | > 20 | > 20 |
| COc1cc(O)c2c3c(c(O)cc(C)c13)C(=O)C(O)(CC(C)=O)C2=O (configuration not stated) | 51.2 (≈ 149 µM) | 51.2 (≈ 149 µM) | > 20 | > 20 |
| CCC(=O)CC1(O)C(=O)c2c(O)cc(C)c3c(OC)cc(O)c(c23)C1=O (configuration not stated) | 12.8 (≈ 35.7 µM) | 25.6 (≈ 71.4 µM) | > 20 | > 20 |
| C[C@@H]1[C@H](O)[C@@H](C)/C=C/C=C/C=C/C=C/C=C/C=C/C=C/[C@H](O[C@@H]2O[C@H](C)[C@@H](O)[C@H](N)[C@@H]2O)C[C@@H]2O[C@](O)(C[C@@H](O)C[C@@H](O)[C@H](O)CC[C@@H](O)C[C@@H](O)CC(=O)O[C@H]1C)C[C@H](O)[C@H]2C(=O)O [AMPHOTERICIN B] | 0.8 (≈ 0.866 µM) | 0.8 (≈ 0.866 µM) | – | – |

Continued by falling MIC (Cryptococcus neoformans), values first:

| MIC (Cryptococcus neoformans) [µg/mL] | MIC (Candida albicans) [µg/mL] | Compound | IC50 (MDA-MB-231) [µM] | IC50 (MDA-MB-453) [µM] |
| --- | --- | --- | --- | --- |
| 25.6 (≈ 75.2 µM) | 51.2 (≈ 150 µM) | COc1cc(O)c2c3c(c(O)cc(C)c13)C1=C(C)C(=O)CC1(O)C2=O (configuration not stated) | > 20 | > 20 |
| 3.2 (≈ 8.93 µM) | 3.2 (≈ 8.93 µM) | COc1cc(O)c2c3c(c(O)cc(C)c13)C(=O)C(O)(C(C)C(C)=O)C2=O (configuration not stated) | > 20 | > 20 |
